# Bioassay records: PubChem BioAssay, several laboratories
# Only some compounds are listed: those with a hit (about 2.4% of all), similar ones and a draw of the others.
# 697 NFkB inh = inhibitors of the PMA/ionomycin-induced NF-kB reporter in 697 B cells; 697 B-cell NF-kB luciferase reporter, 16 h; inhibition, % at 4 µM; hit rate 0.33% among 330,000; in the data active = inhibition above about 35%
# aDG glyco up = alpha-DG glycosylation activation; Pro5-aDG cells, alpha-DG glycosylation AlphaScreen (IIH6); 0% Pro5, 100% B10-LARGE cell signal; activation, % at 10 µM; hit rate 0.22% among 360,000; AID 624168;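 active = activation of at least 8% versus controls, or a plate z-score of at least 8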;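 also: Pro5 are CHO cells carrying HIG-tagged alpha-DG that lacks glycosylation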
# Jurkat NFkB inh = lowers PMA/ionomycin-induced NF-kB signal in Jurkat cells; PMA/ionomycin-induced NF-kB luciferase reporter, luminescence; inhibition, % at 4 µM; hit rate 0.53% among 330,000; AID 435003; in the data active = inhibition above about 50%
# NR2E3 ag-1 = NR2E3 (human) agonism; AID 2300; Q9Y5X4; hit rate 0.12% among 320,000; inhibition of corepressor binding, % at 4.78 µM; GST-NR2E3/biotin-RetCOR TR-FRET, 1536-well;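 active = percent inhibition above the cutoff of mean plus 3 SD of all tested compounds, set per screening campaign, cut at about 20% in these data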;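 also: 0% = DMSO wells and 100% = biotin wells as full block of FRET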
# Target sequence (Q9Y5X4 whole entry, looked up): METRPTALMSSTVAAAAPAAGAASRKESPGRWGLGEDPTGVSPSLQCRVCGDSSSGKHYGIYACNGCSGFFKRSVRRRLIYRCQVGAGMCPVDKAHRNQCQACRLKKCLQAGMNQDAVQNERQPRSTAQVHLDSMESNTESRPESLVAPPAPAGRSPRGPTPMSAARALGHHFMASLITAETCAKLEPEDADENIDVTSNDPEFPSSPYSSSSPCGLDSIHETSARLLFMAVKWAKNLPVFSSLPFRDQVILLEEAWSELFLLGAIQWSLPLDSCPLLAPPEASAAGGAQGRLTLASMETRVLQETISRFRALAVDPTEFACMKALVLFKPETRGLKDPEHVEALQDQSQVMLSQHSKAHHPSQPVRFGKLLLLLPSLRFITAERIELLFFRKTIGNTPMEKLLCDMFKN
#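 Material: NR2E3–RetCOR corepressor complex / Incubation: Compound–protein incubation for 5 h at 4 °C / Dosing: compound at 4.8 µM, single dose / Detection: time-resolved FRET / Benchmarks: high control biotin, low control 0.6% DMSO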
# NR2E3 ag-2 = activates human NR2E3 receptor; Q9Y5X4; CHO-S Gal4-NCOR/VP16-NR2E3 two-hybrid, luciferase; inhibition of corepressor binding, % at 3.98 µM; hit rate 0.35% among 360,000;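 active = inhibition above the mean of all tested compounds plus 3 SD, cut at about 70% in these data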;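 also: 0% = DMSO with NR2E3 transfected cells and 100% = cells lacking NR2E3 construct; higher means lower luciferase signal from less NR2E3 corepressor binding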
# MPTP block = inhibitors of mitochondrial permeability transition pore; hit rate 1.4% among 360,000; AID 602449; isolated mouse mitochondria, Ca2+ swelling absorbance, 30 min; inhibition, % at 10 µM;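 active = inhibition of 50% or more, scaled per plate between neutral and stimulator controls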;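 also: 0% = DMSO wells given calcium and 100% = 1 mM EGTA wells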
# Jurkat NFkB conf = lowers PMA/ionomycin-induced NF-kB signal in Jurkat cells | shares compounds with Jurkat NFkB inh | Jurkat NF-kB luciferase, 16 h | inhibition, % at 4 µM | hit rate 27% among 2,700 | AID 435020;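 active = inhibition reaching about 45% at 4 µM in either replicate, limit read from the data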;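 also: plate controls were PMA/ionomycin stimulated DMSO wells for no effect and unstimulated DMSO wells for full effect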
# 697 NFkB conf = inhibitors of the PMA/ionomycin-induced NF-kB reporter in 697 B cells, retest; inhibition, % at 4 µM; 697 B-cell NF-kB luciferase, 16 h; hit rate 35% among 2,000; shares compounds with 697 NFkB inh; in the data active = inhibition mostly above about 28%, no sharp cut-off; inactive = mostly below about 22%
# NR2E3 ag conf = confirmation of human NR2E3 agonists; shares compounds with NR2E3 ag-2; AID 624378; hit rate 51% among 2,300; CHO-S mammalian two-hybrid NR2E3-NCOR, luciferase luminescence; inhibition, % at 3.98 µM;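 active = average inhibition above a cutoff equal to the mean inhibition of all tested compounds plus one SD, cut at about 70% in these data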;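 also: 0% = DMSO in NR2E3 cells and 100% = DMSO in cells lacking NR2E3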
# GAL4-VP16 luc = GAL4-VP16 reporter inhibition in NR2E3 agonist counterscreen; inhibition, % at 3.98 µM; hit rate 29% among 2,300; shares compounds with NR2E3 ag-2; CHO-S GAL4-VP16 luciferase reporter, luminescence; AID 624379;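 active = mean inhibition above a cutoff equal to the average over all tested compounds plus one standard deviation, cut at about 70% in these data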;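 also: luciferase from a UAS reporter driven by GAL4-VP16 transactivation; 0% = DMSO with VP16-transfected cells and 100% = DMSO with cells lacking VP16; higher means less reporter light so more repression of VP16 activity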
# MPTP counter = Rhodamine 123 counter-screen of mitochondrial pore hits; shares compounds with MPTP block; isolated mitochondria, membrane potential, Rhodamine 123 fluorescence; inhibition, % at 10 µM; hit rate 78% among 5,000; AID 624504; in the data active = inhibition above about 22%;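 also: 0% = DMSO vehicle and 100% = positive control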
# Numbers without * were called inactive; i = inactive; · = no result given.
SMILES,697 NFkB inh,aDG glyco up,Jurkat NFkB inh,NR2E3 ag-1,NR2E3 ag-2,MPTP block,Jurkat NFkB conf,MPTP counter,others
CCn1c(C)nc2cc(-c3nc4n(n3)Cc3ccccc3-4)ccc21,70*,0,91*,2,97*,-3,91*,·,697 NFkB conf=74*
CCn1c2ccccc2c2cc(NC(=O)CSc3nnnn3-c3ccccc3)ccc21,-18,-1,-25,1,70,-4,·,·,NR2E3 ag conf=54;GAL4-VP16 luc=21
CC(=O)c1ccc(N=Nc2ccc(N(C)C)cc2)cc1,-182,0,-80,1,-61,9,·,·,
CCCCCCCCCn1c2c(c(=N)c3c1CCC3)CCCC2,58*,0,97*,·,95*,104*,81*,101*,697 NFkB conf=-13;NR2E3 ag conf=98*;GAL4-VP16 luc=96*
CN1CCN(C2=Cc3ccccc3Sc3cc(F)c(Cl)cc32)CC1,-16,2,-11,1,1,32,·,·,
Brc1ccc(-c2nnc(-c3ccccc3Br)o2)cc1,-308,1,-194,4,-62,2,-95,·,697 NFkB conf=-267
O=c1c2ccccc2nc2sc(Nc3ccc(F)cc3)nn12,-154,0,-157,3,-57,1,-42,·,
Fc1ccc(-c2csc(Nc3ccccn3)n2)c(F)c1,-295,0,-168,0,-221,2,-119,·,697 NFkB conf=-160
CC(=O)c1c(C)[nH]c(C(=O)CSc2ncnc3sc(-c4ccccc4)cc23)c1C,-32,5,52*,2,15,96*,14,39*,
CCCCCCCCCCn1c2c(c(=N)c3c1CCC3)CCC2,0,1,82*,1,99*,85*,75*,99*,NR2E3 ag conf=100*;GAL4-VP16 luc=97*
CC(=O)c1ccc(NC(=S)NCCc2ccc(S(N)(=O)=O)cc2)cc1,-2,0,-21,-1,-34,1,·,·,
CC(C)N1CSC(=S)N(Cc2ccccc2)C1,24,0,8,0,-1,1,·,·,
Cc1ccc(S(=O)(=O)NCc2ccncc2)c(C)c1C,31,7.2*,62*,3,80*,95*,68*,91*,NR2E3 ag conf=94*;GAL4-VP16 luc=85*
COc1ccc2[nH]c3c(c2c1)CCn1c-3nc2ccccc2c1=O,-488,0,-181,0,-147,-1,-127,·,697 NFkB conf=-318
CC(=O)c1ccc(N2CCN(S(=O)(=O)c3ccc4c(c3)CC(C)N4C(=O)C3CC3)CC2)cc1 (stereo not given),-10,5,58*,0,-16,97*,40,108*,
Cc1ccc(/C=C2\SC(=S)N(CCCC(=O)Nc3ccc(O)cc3)C2=O)cc1,92*,0,-1,2,78*,2,·,·,697 NFkB conf=90*;NR2E3 ag conf=-3;GAL4-VP16 luc=63
NCC1CC2c3ccccc3C1c1ccccc12 (stereo not given),6,0,-9,1,-19,0,·,·,
O=C(N/N=C\c1cc(Br)ccc1O)c1ccc(S(=O)(=O)N2CCCCC2)cc1,-26,1,54*,3,4,66*,32,53*,
Cc1nn(C(C)(C)C)c(OC(=O)c2ccco2)c1Sc1ccccc1,18,0,-2,-4,-22,26,·,·,
Cc1cc(-c2nnc(SCC(=O)Nc3ccccc3C(F)(F)F)o2)c(C)n1-c1ccccc1,-21,0,2,-1,50,-2,·,·,NR2E3 ag conf=29;GAL4-VP16 luc=-8
Cc1c(/N=C(\[O-])Nc2ccc(Br)cc2)sn[n+]1C,-274,0,-86,5,-147,3,·,·,697 NFkB conf=-264
Cc1cc(=O)oc2cc(OCC(=O)OCC(=O)NCCc3ccccc3)ccc12,17,0,1,2,-53,0,·,·,
CC1(C)CC(NC(=O)c2ccc(Cl)c(S(=O)(=O)N(Cc3ccccc3)c3ccccc3)c2)CC(C)(C)N1,4,0,71*,0,·,97*,6,-20,
CC(C)CCOc1cccc(OCC(=O)Nc2ccncc2)c1,-11,1,57*,4,-7,107*,65*,101*,
CC(C)N(C)c1ncnc2c1ncn2[C@H]1CN(Cc2ccc(-c3ccccc3)cc2)C[C@@H](CO)O1,·,1,·,·,55,1,·,·,NR2E3 ag conf=31;GAL4-VP16 luc=26
SMILES,697 NFkB inh,aDG glyco up,Jurkat NFkB inh,NR2E3 ag-1,NR2E3 ag-2,MPTP block,Jurkat NFkB conf,MPTP counter,others
Cc1ccc(-c2csc(Nc3ccccn3)n2)cc1,-371,0,-154,-1,-86,0,-9,·,697 NFkB conf=-258
Cc1nc(N)sc1-c1csc(Nc2ccccn2)n1,·,0,·,·,-72,-1,·,·,
Cc1cc(Cl)c(S(=O)(=O)N2CCN(c3ccc(F)cc3)CC2)cc1OCC(=O)NC1CCCCC1,98*,3,65*,3,3,80*,75*,70*,697 NFkB conf=92*
Cc1cc(C)c(CN2CCN(C(=O)Cn3cnc4c(NCc5ccccc5)ncnc43)CC2)c(C)c1,74*,1,·,·,83*,80*,·,84*,697 NFkB conf=82*;NR2E3 ag conf=88*;GAL4-VP16 luc=70
CCOc1cccc(C(=O)Nc2ccc3[nH]ncc3c2)c1,-27,0,-151,4,-84,3,-63,·,
CN=c1scc(-c2cccs2)n1/N=C/c1ccccc1O,-15,1,77*,-2,95*,0,82*,·,NR2E3 ag conf=90*;GAL4-VP16 luc=82*
Cn1cc(P(=S)(N2CCOCC2)N2CCOCC2)cc1P(=S)(N1CCOCC1)N1CCOCC1,-8,0,2,-1,-13,0,·,·,
O=C(CSc1nnnn1C1CC2CCC1C2)Nc1ccnc2ccccc12 (stereo not given),95*,7.4*,83*,1,98*,98*,71*,101*,697 NFkB conf=96*;NR2E3 ag conf=94*;GAL4-VP16 luc=93*
CCCCN(C)C(=O)c1cc2cc3ccc(OC)cc3nc2s1,-275,0,-185,0,-113,0,-132,·,697 NFkB conf=-266
O=c1c2ccccc2oc2ccc(C#CC3(O)CCCCC3)cc12,-180,0,-161,1,43,0,15,·,
CCOC(=O)c1sc(NC(=O)Nc2ccccc2Cl)cc1C,-420,0,-277,1,-220,72*,-171,60*,697 NFkB conf=i
CC(C)(C)c1ccc(NC(=O)Nc2ccc(F)cc2)cc1,-255,4,-170,1,-105,99*,-171,88*,697 NFkB conf=-317
CC1=C(C)/C(=N\OS(=O)(=O)c2ccccc2)C=CC1=O,-69,-1,55*,0,74*,109*,18,99*,
